High-throughput results: PubChem BioAssay, several laboratories
Hits are enriched below; roughly 5% of the tested compounds scored in any of these assays.
Beta cell apopt – inhibitors of cytokine-induced beta cell apoptosis, primary screen, luminescence. AID 435005, 2010. protection from apoptosis, % (concentration not given with the values). actives 0.8% (n = 300,000). INS-1E cytokine-induced death, ATP luminescence, 48 h; percent of positive-control rescue, neutral wells zero;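 active means Every replicate reaches about 75%, or at least half do and their mean reaches it too, limit read from the data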;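 further: 0% = cytokine-treated negative control wells and 100% = positive control rescue; higher means more ATP so stronger rescue from cytokine killing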
UPR CHOP act – activators of apoptotic CHOP UPR arm, primary screen, cell-based, CHO-CHOP luciferase reporter, luminescence, uHTS; activation, % at 10 µM; actives 0.34% (n = 330,000); UPR activation; percent of tunicamycin response over DMSO baseline;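 active means at 10 µM dose, activation of 40% or more, normalized to positive control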;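 further: 100% = tunicamycin at 10 µg/mL and 0% = DMSO alone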
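Test system: CHO CHOP reporter cells. Input: 500 CHO-CHOP cells per well. Medium: F12 with 10% FBS. Technique: luciferase luminescence. Measure: percent activation relative to tunicamycin control. Dosing: 10 µM compound, 0.5% DMSO. Timing: 16-18 h cell attachment, then 6 h compound exposure, 37 °C.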
T cruzi inh – inhibitors of intracellular T. cruzi growth, primary screen, luminescence, NIH3T3 host cells | T. cruzi beta-gal in NIH3T3, 90 h | inhibition, % (concentration not given with the values) | actives 1.4% (n = 300,000);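 active means mean inhibition across valid replicates above about 55%, limit read from the data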;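 further: signal also drops with host cell toxicity which is not excluded here; 0% = plate median of DMSO wells and 100% = zero luminescence signal; higher percent means less beta-gal luminescence so fewer parasites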
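Read-out: Parasite load inhibition, % | Test system: Mouse NIH/3T3 fibroblasts infected with β-gal-expressing T. cruzi Tulahuen C4 | Amount: 5,000 cells/well | Medium: DMEM, 2% fetal bovine serum | Signal: GalScreen β-gal luminescence, detergent lysis, 60 min | Timing: 3 h attach, ≥90 h co-culture | Also added: Tulahuen C4 trypomastigotes, 5000/well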
Mdm2 MdmX PPI – inhibitors of human Mdm2-MdmX association, primary screen, cell-based, luminescence, split luciferase, SaOS-2, uHTS | SaOS-2 split-luciferase Mdm2/MdmX complementation | Protein Mdm4 (Homo sapiens) + E3 ubiquitin-protein ligase Mdm2 (Homo sapiens), … | inhibition, % at 8 µM | actives 3% (n = 330,000);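 active means inhibition of at least 50% at 8 µM in the primary screen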
Target sequence (O15151 whole entry, looked up): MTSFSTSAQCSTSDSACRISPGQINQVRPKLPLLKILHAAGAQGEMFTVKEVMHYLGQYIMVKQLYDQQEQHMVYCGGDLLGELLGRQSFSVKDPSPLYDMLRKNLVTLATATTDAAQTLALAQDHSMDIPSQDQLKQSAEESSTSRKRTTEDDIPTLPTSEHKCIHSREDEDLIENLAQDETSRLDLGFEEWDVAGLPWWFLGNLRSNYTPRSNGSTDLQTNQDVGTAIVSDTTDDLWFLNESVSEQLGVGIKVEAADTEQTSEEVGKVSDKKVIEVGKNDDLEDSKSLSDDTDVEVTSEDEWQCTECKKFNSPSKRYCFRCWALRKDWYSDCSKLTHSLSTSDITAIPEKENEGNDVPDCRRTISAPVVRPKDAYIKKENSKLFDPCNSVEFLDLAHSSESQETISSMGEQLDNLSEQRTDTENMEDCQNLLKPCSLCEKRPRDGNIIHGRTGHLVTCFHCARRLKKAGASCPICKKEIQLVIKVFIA
Target sequence (Q00987 whole entry, looked up): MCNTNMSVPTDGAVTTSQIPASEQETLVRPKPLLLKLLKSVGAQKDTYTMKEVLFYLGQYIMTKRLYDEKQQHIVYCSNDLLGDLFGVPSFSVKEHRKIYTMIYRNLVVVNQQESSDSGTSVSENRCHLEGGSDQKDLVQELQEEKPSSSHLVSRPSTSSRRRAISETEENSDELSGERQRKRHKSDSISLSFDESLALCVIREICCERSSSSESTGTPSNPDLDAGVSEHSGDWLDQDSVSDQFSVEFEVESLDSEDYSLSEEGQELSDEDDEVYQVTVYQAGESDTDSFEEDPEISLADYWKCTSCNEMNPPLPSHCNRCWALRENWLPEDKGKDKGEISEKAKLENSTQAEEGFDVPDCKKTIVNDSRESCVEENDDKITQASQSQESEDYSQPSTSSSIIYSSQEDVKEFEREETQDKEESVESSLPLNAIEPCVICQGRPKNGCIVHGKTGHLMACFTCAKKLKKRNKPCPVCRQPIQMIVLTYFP
CSC inhib – cancer stem cell viability inhibitors, primary screen, luminescence. cancer stem cell-like cells viability. inhibition, % at 7.5 µM. actives 1.1% (n = 300,000). AID 2717, 2010; in the data active means inhibition above about 75%; tested in HMLE shEcad cells
UPR XBP1 act – activators of adaptive XBP1 UPR arm, primary screen, cell-based, CHO-XBP1 luciferase reporter, luminescence, uHTS. IRE1-XBP1 UPR activation; percent of tunicamycin response, DMSO as zero. actives 0.33% (n = 330,000). AID 463104, 2010. activation, % at 20 µM;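 active means versus positive control, 20 µM dose yields 30% or more activation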;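 further: 100% = tunicamycin at 10 µg/mL and 0% = DMSO only wells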
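Test system: CHO-XBP1 luciferase reporter cells | Buffer or medium: Serum-containing F12 medium, 10% FBS | Schedule: 6 h compound exposure at 37 °C, 5% CO2 | Detection: Steady-Glo luciferase glow luminescence, 10 min after reagent addition | Read-out basis: Activation, % of tunicamycin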
Mdm2 MdmX conf – Mdm2-MdmX complex disruptors, retested hits, confirmation, luminescence, single concentration. inhibition, % at 8 µM. Mdm2-MdmX binding, luminescent assay. shares compounds with Mdm2 MdmX PPI. actives 55% (n = 10,000). AID 489028, 2010; in the data active means inhibition above about 40%
FLuc counter – full-length luciferase signal inhibition, confirmation, counter-screen for Mdm2/MdmX interaction inhibitor project, cell-based, single concentration, SaOS-2; shares compounds with Mdm2 MdmX PPI; SaOS-2 full-length luciferase counterscreen, luminescence; inhibition, % at 8 µM; actives 77% (n = 6,200);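 active means mean inhibition at 8 µM reaching about 37%, which flags the compound as non-specific, limit read from the data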;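 further: p53-null SaOS-2 cells with luciferase driven by a doxycycline-inducible promoter; compound on cells about two nights before reading with doxycycline added after day one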
* = called active by the depositor; . = not tested or not shown.

SMILES	Beta cell apopt	UPR CHOP act	T cruzi inh	Mdm2 MdmX PPI	CSC inhib	UPR XBP1 act	Mdm2 MdmX conf	others
COC(=O)Cn1cc(S(=O)(=O)NCc2ccc(C)cc2)c2cc([N+](=O)[O-])ccc21	-1	1	-6	20	7	0	.
CCCCCCCNC(=O)C1(CC2CC(c3ccc(Cl)cc3)=NO2)CCNCC1 (stereo not drawn)	.	4	27	100*	15	5	69*	FLuc counter=25
CCCCn1c(N)c(N(CC(C)C)C(=O)c2ccc(Br)s2)c(=O)[nH]c1=O	5	0	6	17	-5	-5	.
C/C(=N\NC(=O)c1ccoc1C)c1ccccc1	-1	5	-2	-61	21	-2	.
CC(C)(C)c1ccc(C(=O)NCCCN2CCN(CCCNC(=O)c3ccc(C(C)(C)C)cc3)CC2)cc1	.	12	26	95*	102*	8	95*	FLuc counter=57*
Oc1cccc2ccc(Nc3ccccn3)nc12	106*	7	62*	72*	104*	14	100*	FLuc counter=52*
COc1ccc(-c2nc3c4c(ncn3n2)-c2ccccc2CC42CCCC2)cc1	-9	11	7	-5	4	1	.
COc1cccc(-c2cc(-c3cccnc3)nc(N)c2C#N)c1	-1	2	4	59*	-4	6	12
O=C(Nc1ccc(Nc2ccncc2)cc1)c1ccc([N+](=O)[O-])cc1	22	0	33	100*	29	6	36	FLuc counter=13
Cc1cc(N2CCOCC2)nc2ccc(NC(=O)CCC(=O)N3CCN(c4ccc(F)cc4)CC3)cc12	7	3	6	12	-12	-2	.
Cn1nc(-c2ccc(Cl)cc2)c2cc(C(=O)NC3CC3)sc21	6	0	-5	59*	6	-1	25
Cc1cc(C)c2nc(/N=C(\N)NC(=O)Nc3ccccc3)nc(C)c2c1	1	-1	32	54*	17	6	48*	FLuc counter=70*
C=CCSc1cc(C)nc2c(-c3ccc(Cl)cc3)c(C)nn12	18	2	22	37	15	5	.
COc1cc(C(=O)NC(=S)Nc2cccc(-c3cc4ccccc4oc3=O)c2)cc(OC)c1OC	12	-2	6	53*	-3	-4	33
CC(C)(C)NC(=O)C[C@H]1C[C@H](C(=O)N2CCOCC2)[C@@]2(CCC3CCCC3)c3[nH]c4cc(-c5ccco5)ccc4c3CCN2C1=O	.	5	.	73*	.	1	-5
CCN1C(N(C)CCc2c[nH]c3ccccc23)=N[C@@H](c2cccc(C(F)(F)F)c2)C(C(=O)OC)=C1C	7	3	.	88*	67	5	41*	FLuc counter=44*
Cc1ccc(S(=O)(=O)/C(C#N)=C/c2c(Oc3ccc(Cl)cc3)nc3c(C)cccn3c2=O)cc1	1	2	3	59*	5	6	8
CC(OC(=O)c1cc(=O)[nH]c2ccccc12)C(=O)NC1CCCCC1C (stereo not drawn)	-2	3	-2	-8	4	1	.
COc1ccc(-c2nc3ccccc3c(C(=O)Nc3ccc(S(=O)(=O)Nc4cc(C)on4)cc3)c2C)cc1	3	0	-8	76*	33	-4	56*	FLuc counter=53*
O=C1NCCn2ccc(=O)cc21	6	-1	1	-14	-4	-1	.
CCN(CC)C(=O)c1ccc(NS(=O)(=O)c2ccc3[nH]c(=O)[nH]c3c2)cc1	-3	-1	-4	24	-3	-1	.
COc1ccc(CC(=O)NC2CCS(=O)(=O)C2)cc1 (stereo not drawn)	-2	0	-7	27	-7	1	.
COCCCN(C(=O)C1CCC1)c1c(N)n(Cc2ccccc2)c(=O)[nH]c1=O	-5	-1	.	-14	-16	-3	.
CCOC(=O)c1c(C)n(-c2ccc(C)cc2)c2ccc(O)c(CN(C)C)c12	45	1	26	54*	1	1	40	FLuc counter=66*
Nc1nc(Nc2cccc3ccccc23)nc(C2CCCC2=O)n1 (stereo not drawn)	5	-1	5	28	3	4	.
SMILES	Beta cell apopt	UPR CHOP act	T cruzi inh	Mdm2 MdmX PPI	CSC inhib	UPR XBP1 act	Mdm2 MdmX conf	others
O=C(Nc1cccc2ccccc12)NC1CCCCC1	-2	0	-17	15	-8	-5	.
CSc1ccc(/C=N/Nc2nc(C)cc(=O)[nH]2)cc1	4	2	-7	-9	-6	1	.
CC(C)(C)c1ccc(O)c(/C=N\O)c1	2	5	-12	8	-11	2	.
COc1cc(C2c3[nH]c4ccccc4c3C[C@@H]3C(=O)N(Cc4ccco4)CC(=O)N23)cc(OC)c1OC (stereo partly drawn)	0	0	2	6	-9	-4	.
Cc1ccc(-c2csc3ncnc(SCC(N)=O)c23)cc1	-4	-1	-3	27	-7	4	.
COC(=O)c1c(C)oc2ccc(N(C(=O)c3ccncc3)S(=O)(=O)c3ccccc3)cc12	.	2	-26	35	2	-5	.
CN(CC(=O)Nc1ccccc1Br)C(=O)c1cccnc1Nc1cccc(C(F)(F)F)c1	1	0	5	56*	.	-2	-3
Cc1ccc(C)c(OCC(O)CN2CCC(CN3C(=O)c4cccc5cccc(c45)C3=O)CC2)c1 (stereo not drawn)	67	3	52	60*	33	-3	33
Cc1ccc(/C(O)=C2\C(=O)C(=O)N(Cc3cccnc3)C2c2ccccc2[N+](=O)[O-])cc1 (stereo not drawn)	2	4	-10	-25	-7	-1	.
